ChEMBL document CHEMBL2346497, “Synthesis of novel cognition enhancers with pyrazolo[5,1-c][1,2,4]benzotriazine core acting at γ-aminobutyric acid type A (GABA(A)) receptor” (Bioorg Med Chem, 2013)
pKi: −log10 of the molar value. Activity calls are given as the source filed them. No cut-off for these calls is given here.

How the values were obtained:
[1] = biological target: GABA A receptor alpha-2/beta-2/gamma-2 (Homo sapiens) (UniProt P47870+P18507+P47869); assay: Displacement of [3H]Ro15-1788 from recombinant GABA-A alpha2beta2gamma2 receptor benzodiazepine binding site (unknown origin) at 10 uM after 1 hr relative to control; format: protein-complex assay
In short: (§1)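 Membranes came from clonal mammalian cell lines expressing α1β2γ2, α2β2γ2 or α5β3γ2 receptors, grown in MEM/EBSS with 10% FCS at 37 °C. Membranes were resuspended in 10 mM potassium phosphate, pH 7.4, with 100 mM KCl. Assays used 1–2 nM [3H]Ro15-1788 and test compound from 10^-9 to 10^-5 M, at least six concentrations. Diazepam at 10^-5 M defined nonspecific binding. Incubation ran 1 h at 4 °C. Single-point % inhibition was measured at 10 µM, and Ki by curve fitting; n = 5, in duplicate.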

[2] = Displacement of [3H]Ro15-1788 from GABA-A receptor benzodiazepine binding site in bovine cerebral cortex membranes after 1 hr; format: cell membranes, Bos taurus, Membrane
[3] = tested on: Mus musculus; assay: Neurotoxicity in CD1 albino mouse assessed as decrease in number of falls from rotating rod at 10 mg/kg, po by rota-rod test relative to control; format: toxicity, organism-based; design: dose 10 mg/kg, route oral; details: in vivo, TDE = time-dependent effect
In short: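 Motor coordination was tested on a rota-rod turning at 24 rpm in male CD-1 mice dosed po in 1% CMC. Falls within 30 s were counted at a pretest and at 15, 30, 45 and 60 min after dosing. Each value is the mean of five mice, compared with CMC-treated controls.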

[4] = tested on: Rattus norvegicus; assay: Procognitive effect in Harlan Wistar rat assessed as exploring time of familiar rat during social investigatory behaviour at 10 mg/kg, po administered 30 mins prior to testing measured for 5 mins by social learning test (reference value: 27.6 secs); format: functional
[5] = tested on: Mus musculus; assay: Anxiolytic activity in CD1 albino mouse assessed as increase in time spent in illuminated side at 1 mg/kg, po administered 30 mins prior to testing measured for 5 mins by light-dark box test; format: functional, organism-based; design: dose 1 mg/kg
In short: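 Light/dark box: two equal acrylic compartments, one lit by a 60 W lamp, joined by a floor-level opening. Male CD-1 mice were dosed po in 1% CMC 30 min before the test, then placed in the centre of the lit side facing away from the dark side. Over 5 min, transfers and time in the light side were recorded, n = 8 mice per group.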

[6] = biological target: T1, Gamma-aminobutyric acid receptor subunit alpha-5 (Homo sapiens, UniProt P18507+P31644+P47870); assay: Displacement of [3H]Ro15-1788 from recombinant GABA-A alpha5beta2gamma2 receptor benzodiazepine binding site (unknown origin) after 1 hr
T1 sequence (P31644 whole entry): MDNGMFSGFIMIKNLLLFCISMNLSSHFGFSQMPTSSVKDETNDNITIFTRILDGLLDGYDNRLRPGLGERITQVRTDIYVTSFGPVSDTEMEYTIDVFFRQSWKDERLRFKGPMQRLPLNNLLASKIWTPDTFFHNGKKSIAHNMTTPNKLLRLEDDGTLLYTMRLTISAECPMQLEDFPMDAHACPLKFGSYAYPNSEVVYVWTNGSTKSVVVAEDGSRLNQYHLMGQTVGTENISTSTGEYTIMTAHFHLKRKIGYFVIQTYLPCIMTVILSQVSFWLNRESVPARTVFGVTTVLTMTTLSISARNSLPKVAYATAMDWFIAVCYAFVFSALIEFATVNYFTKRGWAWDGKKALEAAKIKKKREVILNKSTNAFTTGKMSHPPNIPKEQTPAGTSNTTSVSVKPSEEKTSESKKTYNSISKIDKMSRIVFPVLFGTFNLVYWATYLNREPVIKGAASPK

[7] = tested on: Rattus norvegicus; assay: Procognitive effect in Harlan Wistar rat assessed as exploring time of familiar rat during social investigatory behaviour at 0.3 mg/kg, po administered 30 mins prior to testing measured for 5 mins by social learning test (reference value: 27.6 secs); format: functional
[8] = tested on: Mus musculus; assay: Antiamnesic activity in CD1 albino mouse assessed as reversal of scopolamine-induced amnesia at 0.1 mg/kg, po administered 30 mins prior to scopolamine challenge measured after 24 hrs by passive avoidance test; format: functional, organism-based; design: dose 0.1 mg/kg
In short: (§2)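 Step-through passive avoidance in male CD-1 mice (22–24 g). Test drugs were given po, suspended in 1% carboxymethylcellulose at 10 ml/kg, 30 min before the training session. For the antiamnesic arm, scopolamine 1.5 mg/kg was injected immediately after punishment. Retention latency was compared with CMC-treated controls, n = 10–12 mice per group.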

[9] = biological target: T2, GABA-A receptor; alpha-1/beta-2/gamma-2 (Homo sapiens, UniProt P14867+P18507+P47870); assay: Displacement of [3H]Ro15-1788 from recombinant GABA-A alpha1beta2gamma2 receptor benzodiazepine binding site (unknown origin) after 1 hr; format: protein-complex assay; in short: as §1
T2 sequence (P14867 whole entry): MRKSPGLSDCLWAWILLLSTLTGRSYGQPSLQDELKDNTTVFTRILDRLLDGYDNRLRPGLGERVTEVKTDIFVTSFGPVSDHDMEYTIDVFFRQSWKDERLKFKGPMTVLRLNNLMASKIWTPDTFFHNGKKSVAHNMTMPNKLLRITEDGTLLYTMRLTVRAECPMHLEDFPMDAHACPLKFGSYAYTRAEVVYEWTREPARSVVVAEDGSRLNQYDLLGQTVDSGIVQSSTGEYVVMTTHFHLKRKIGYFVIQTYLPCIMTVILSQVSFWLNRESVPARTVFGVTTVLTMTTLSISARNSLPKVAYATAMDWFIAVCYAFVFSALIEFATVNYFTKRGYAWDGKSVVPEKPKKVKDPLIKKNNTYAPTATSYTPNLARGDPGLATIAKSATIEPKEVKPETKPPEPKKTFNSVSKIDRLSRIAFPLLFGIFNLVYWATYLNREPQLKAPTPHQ
T2 sequence (P47870 whole entry): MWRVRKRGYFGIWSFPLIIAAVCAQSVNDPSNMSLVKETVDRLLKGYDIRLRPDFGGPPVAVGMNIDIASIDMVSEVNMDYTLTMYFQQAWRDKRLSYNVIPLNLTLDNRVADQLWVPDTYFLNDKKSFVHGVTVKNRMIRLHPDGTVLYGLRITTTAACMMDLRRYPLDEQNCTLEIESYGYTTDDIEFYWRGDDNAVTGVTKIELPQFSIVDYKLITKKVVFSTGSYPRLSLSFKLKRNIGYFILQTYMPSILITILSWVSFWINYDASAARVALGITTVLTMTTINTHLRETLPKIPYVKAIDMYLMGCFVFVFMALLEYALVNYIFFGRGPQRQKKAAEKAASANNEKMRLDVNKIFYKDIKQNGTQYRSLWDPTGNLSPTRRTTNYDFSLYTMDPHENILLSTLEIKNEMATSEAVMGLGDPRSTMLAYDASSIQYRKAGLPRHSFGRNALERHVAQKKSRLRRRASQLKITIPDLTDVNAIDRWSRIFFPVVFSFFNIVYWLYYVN
T2 sequence (P18507 whole entry): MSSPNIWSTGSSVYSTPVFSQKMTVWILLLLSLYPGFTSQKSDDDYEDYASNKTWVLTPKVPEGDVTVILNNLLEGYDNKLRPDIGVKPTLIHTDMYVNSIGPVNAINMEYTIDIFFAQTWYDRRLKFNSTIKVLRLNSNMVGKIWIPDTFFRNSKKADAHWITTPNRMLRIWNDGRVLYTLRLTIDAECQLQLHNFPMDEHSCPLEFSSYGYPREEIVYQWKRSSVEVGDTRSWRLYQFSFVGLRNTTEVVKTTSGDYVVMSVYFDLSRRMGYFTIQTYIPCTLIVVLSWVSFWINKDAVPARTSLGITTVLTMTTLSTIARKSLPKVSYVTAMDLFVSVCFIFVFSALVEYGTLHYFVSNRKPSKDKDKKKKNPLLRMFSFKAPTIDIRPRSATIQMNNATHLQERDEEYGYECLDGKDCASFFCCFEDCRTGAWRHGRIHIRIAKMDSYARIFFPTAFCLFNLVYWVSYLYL

[10] = tested on: Mus musculus; assay: Anticonvulsant activity in CD1 albino mouse assessed as protection against pentylenetetrazole-induced convulsions at 1 mg/kg, po administered 30 mins prior to pentylenetetrazole challenge measured over 30 mins (reference value: 7.1%); format: functional
[11] = tested on: Rattus norvegicus; assay: Procognitive effect in Harlan Wistar rat assessed as exploring time of familiar rat during social investigatory behaviour at 1 mg/kg, po administered 30 mins prior to testing measured for 5 mins by social learning test (reference value: 27.6 secs); format: functional
[12] = tested on: Mus musculus; assay: Cognitive enhancing effect in CD1 albino mouse assessed as increase in retention latency at 0.1 to 10 mg/kg, po administered 30 mins prior to testing measured after 24 hrs by passive avoidance test relative to control; format: functional, organism-based; in short: as §2
[13] = tested on: Rattus norvegicus; assay: Procognitive effect in Harlan Wistar rat assessed as decrease in exploring time of unfamiliar rat during social investigatory behaviour at 0.3 to 10 mg/kg, po administered 30 mins prior to testing measured for 5 mins by social learning test relative to control; format: functional, organism-based

In the case of [O-][n+]1nc2c(I)cnn2c2cc(NCc3cccnc3)ccc21, the inhibition [1] was 37%, the pKi [2] was 9.48 and the Activity [3] was “tde”. The Time [4] was 42.5 s, the Activity [5] was “inactive” and the pKi [6] was 7.60. For the same compound, the Time [7] was 29.4 s, the Activity [8] was “Active” and the pKi [9] was 9.35. For the same compound, the Activity [10] was 0%, the Time [11] was 43.7 s and the Activity [12] was “Active”. For the same compound, the Activity [13] was “inactive”.
